Compound activity deposited in PubChem by several laboratories.
Compounds with a hit are over-represented: about 2.6% of the library has one in this group of screens.
SENP6 inh – SENP6 protease inhibition. Q9GZR1. Recombinant SENP6 catalytic domain, aminoluciferin luminescence. 330,000 compounds, 1.8% hits. inhibition, % at 10 µM;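 active = inhibition above about 50% at the single tested dose, limit read from the data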
SENP8 block-1 – blocks the human protease SENP8; inhibition, % at 10 µM; Q96LD8; 330,000 compounds, 1.2% hits; purified SENP8, Z-RLRGG-aminoluciferin cleavage, luminescence; in the data active = inhibition above about 50%
SENP8 block-2 – inhibitors of human SENP8 protease | recombinant SENP8, Nedd8 substrate fluorescence | inhibition, % at 20 µM | 360,000 compounds, 0.64% hits; in the data active = inhibition mostly above about 40%, no sharp cut-off; inactive = mostly below about 27%
SENP7 block – SENP7 protease inhibition; 330,000 compounds, 1.5% hits; recombinant SENP7, Z-RLRGG-aminoluciferin luminescence, 40 min; inhibition, % at 5 µM; Q9BQF6;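 active = inhibition above about 50% at the single test dose, limit read from the data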
Target sequence (Q9BQF6 706-1050 limits assumed): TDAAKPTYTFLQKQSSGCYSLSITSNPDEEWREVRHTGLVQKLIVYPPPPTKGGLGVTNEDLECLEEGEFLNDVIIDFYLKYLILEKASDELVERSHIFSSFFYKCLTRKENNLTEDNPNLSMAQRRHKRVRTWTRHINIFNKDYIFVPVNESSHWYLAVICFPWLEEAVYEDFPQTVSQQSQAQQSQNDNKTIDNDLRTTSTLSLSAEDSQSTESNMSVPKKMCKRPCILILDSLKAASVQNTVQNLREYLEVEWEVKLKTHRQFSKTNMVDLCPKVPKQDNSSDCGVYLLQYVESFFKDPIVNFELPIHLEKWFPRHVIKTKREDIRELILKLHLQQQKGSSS
SENP1 FRET inh – SENP1 (human) catalytic domain inhibition; Q9P0U3; recombinant SENP1 catalytic domain, CyPet-SUMO1-YPet FRET cleavage; inhibition, % at 10 µM; 360,000 compounds, 0.21% hits;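 active = inhibition at least 30% at 10 µM, raw YFP signal under a set limit, fluorescence ratio 0.5 to 1.5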
Target sequence (Q9P0U3 419-644 limits assumed): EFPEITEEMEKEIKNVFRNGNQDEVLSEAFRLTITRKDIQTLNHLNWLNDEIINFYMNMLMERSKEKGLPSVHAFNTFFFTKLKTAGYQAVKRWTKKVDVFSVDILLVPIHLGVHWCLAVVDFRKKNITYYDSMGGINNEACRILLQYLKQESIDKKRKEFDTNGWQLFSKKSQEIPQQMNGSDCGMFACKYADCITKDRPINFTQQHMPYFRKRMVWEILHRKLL
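Compound: 10 µM single point, 0.5% DMSO; Test system: hSENP1 catalytic domain, recombinant; Timing: 50 min reaction at room temperature; Technique: FRET, CFP and YFP emission; Control set: no-enzyme wells low, DMSO-plus-enzyme wells high control.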
Platelet DG rel – platelet dense granule release activity; human platelet-rich plasma, SFLLRN dense granule ATP release, luminescence; inhibition, %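 (compounds screened at 7.5 µM in platelet-rich plasma)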; 300,000 compounds, 0.22% hits; AID 1663;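 active = mean replicate score, as percent of positive control, at or above 50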
Hits are given with their value.

How did CCNc1ccc2noc3c2c1C(=O)c1ccccc1-3 do in these assays?
SENP6 inh: inactive; SENP8 block-1: inactive; SENP8 block-2: 42; SENP7 block: inactive; SENP1 FRET inh: inactive; Platelet DG rel: inactive

How did COc1ccc(/C=C/C(=O)c2ccoc2)cc1 do in these assays?
SENP6 inh: inactive; SENP8 block-1: inactive; SENP8 block-2: inactive; SENP7 block: inactive; SENP1 FRET inh: inactive; Platelet DG rel: inactive

How did CSc1ccc(NC(=O)Nc2ccccc2C(N)=O)cc1 do in these assays?
SENP6 inh: 97; SENP8 block-1: 92; SENP8 block-2: inactive; SENP7 block: 95; SENP1 FRET inh: inactive; Platelet DG rel: inactive

How did COc1cccc(NC(C)(C)c2nnnn2-c2c(C)cccc2C)c1 do in these assays?
SENP6 inh: inactive; SENP8 block-1: inactive; SENP8 block-2: inactive; SENP7 block: inactive; SENP1 FRET inh: inactive; Platelet DG rel: inactive

How did COCCn1c(/C=C/c2ccccc2)nc2ccccc21 do in these assays?
SENP6 inh: inactive; SENP8 block-1: inactive; SENP8 block-2: inactive; SENP7 block: 64.8; SENP1 FRET inh: inactive; Platelet DG rel: inactive

How did O=C1c2cccc(Sc3ccccc3)c2C(=O)c2c(Sc3ccccc3)cccc21 do in these assays?
SENP6 inh: inactive; SENP8 block-1: inactive; SENP8 block-2: 52; SENP7 block: inactive; SENP1 FRET inh: inactive; Platelet DG rel: inactive

What do the screens show for `O=C(NCc1ccco1)C1C(=O)Nc2ccccc2C(=O)N1C1CCCCC1` (stereo not drawn)?
SENP8 block-2: inactive; SENP1 FRET inh: inactive

Results for O=C(O)c1ccc(NC(=S)NC(=O)c2ccc3ccccc3c2)cc1 ?
SENP6 inh: inactive; SENP8 block-1: inactive; SENP8 block-2: inactive; SENP7 block: inactive; SENP1 FRET inh: inactive; Platelet DG rel: inactive

What do the screens show for `Oc1ccc(C=Nc2ccc3ncccc3c2)c(O)c1`?
SENP6 inh: 84.2; SENP8 block-1: 88.6; SENP7 block: inactive; Platelet DG rel: inactive

How did CNC(=O)C(=O)NCC1OCCCN1S(=O)(=O)c1ccc(F)cc1C (stereo not drawn) do in these assays?
SENP6 inh: inactive; SENP8 block-1: inactive; SENP8 block-2: inactive; SENP7 block: inactive; SENP1 FRET inh: inactive; Platelet DG rel: inactive

Results for Cc1ccc(C(=O)Nc2nnc(C)s2)o1 ?
SENP6 inh: inactive; SENP8 block-1: inactive; SENP8 block-2: inactive; SENP7 block: inactive; SENP1 FRET inh: inactive; Platelet DG rel: inactive

What do the screens show for `COC/C=C/C1=CC2=CC(=O)C(C)(OC(=O)c3cnc4ccccc4n3)C(=O)C2=CN1CC(C)C` (stereo not drawn)?
SENP6 inh: inactive; SENP8 block-1: inactive; SENP8 block-2: 54; SENP7 block: inactive; SENP1 FRET inh: inactive; Platelet DG rel: inactive

Results for CCOc1ccc(C(=O)O/N=C(\N)c2ccccn2)cc1OCC ?
SENP6 inh: inactive; SENP8 block-1: inactive; SENP8 block-2: inactive; SENP7 block: inactive; SENP1 FRET inh: inactive; Platelet DG rel: inactive

What do the screens show for `Cn1c(N)c(C(=O)COC(=O)c2ccc(Cl)c(S(=O)(=O)N3CCCC3)c2)c(=O)n(C)c1=O`?
SENP6 inh: inactive; SENP8 block-1: inactive; SENP8 block-2: inactive; SENP7 block: inactive; SENP1 FRET inh: inactive; Platelet DG rel: inactive

How did COc1ccc(-c2cc3nc(C)cc(N)n3n2)cc1 do in these assays?
SENP6 inh: 96; SENP8 block-1: 95; SENP8 block-2: inactive; SENP7 block: 97; SENP1 FRET inh: inactive; Platelet DG rel: 94

How did CCOC(=O)c1c(C)[nH]c(N=Nc2ccc(OC)cc2)c1C do in these assays?
SENP6 inh: 61.3; SENP8 block-1: inactive; SENP8 block-2: 49.4; SENP7 block: inactive; SENP1 FRET inh: inactive; Platelet DG rel: inactive

How did CN(C)CCN1C(=O)c2cccc3cc([N+](=O)[O-])cc(c23)C1=O do in these assays?
SENP8 block-2: inactive; SENP1 FRET inh: 60.1

Results for CCOC1=C2CN(S(=O)(=O)c3ccc(C)cc3)C(c3cccc(Cl)c3)CC2N(S(=O)(=O)c2ccc(C)cc2)C(c2ccncc2)C1 (stereo not drawn) ?
SENP8 block-2: inactive; SENP1 FRET inh: inactive

Results for Cc1ccc(C(O)c2ncc(-c3cccc4ccccc34)[nH]2)cc1F (stereo not drawn) ?
SENP8 block-2: inactive; SENP1 FRET inh: inactive

How did C/C(=N/Nc1ccc(C(=O)c2c(C)cc3ccccn23)cc1[N+](=O)[O-])c1ccc(O)cc1 do in these assays?
SENP8 block-2: 50.2; SENP1 FRET inh: inactive

What do the screens show for `COc1ccc(CN2CCCC(C(=O)c3ccc4c(c3)OCO4)C2)c(F)c1` (stereo not drawn)?
SENP6 inh: inactive; SENP8 block-1: inactive; SENP8 block-2: inactive; SENP7 block: inactive; SENP1 FRET inh: inactive; Platelet DG rel: inactive

How did Cc1cccc(NC(=O)C(C)n2cc([N+](=O)[O-])cn2)n1 (stereo not drawn) do in these assays?
SENP6 inh: inactive; SENP8 block-1: inactive; SENP8 block-2: inactive; SENP7 block: inactive; SENP1 FRET inh: inactive; Platelet DG rel: inactive

Results for CCN(CC)CCn1c2c(c(SCC(=O)Nc3ccc4c(c3)OCCO4)nc1=O)CCCC2 ?
SENP6 inh: inactive; SENP8 block-1: inactive; SENP8 block-2: inactive; SENP7 block: inactive; SENP1 FRET inh: inactive; Platelet DG rel: inactive

What do the screens show for `O=c1/c(=C/c2ccccn2)sc2nc3ccccc3n12`?
SENP6 inh: 84.2; SENP8 block-1: 79.0; SENP8 block-2: inactive; SENP7 block: 97.7; SENP1 FRET inh: inactive; Platelet DG rel: inactive

Results for O=C(O)C(Cc1ccccc1)N1C(=O)/C(=C/c2cccs2)SC1=S (stereo not drawn) ?
SENP6 inh: inactive; SENP8 block-1: inactive; SENP8 block-2: 41; SENP7 block: inactive; SENP1 FRET inh: inactive

How did Cc1ccc(SCC(=O)Nc2ccccc2N2CCOCC2)cc1 do in these assays?
SENP6 inh: inactive; SENP8 block-1: inactive; SENP8 block-2: inactive; SENP7 block: inactive; SENP1 FRET inh: inactive; Platelet DG rel: inactive

Results for CN(CCc1ccccc1)C(CCc1ccccc1)C(=O)Nc1ccc2c(c1)OCCO2 (stereo not drawn) ?
SENP8 block-2: inactive; SENP1 FRET inh: inactive

What do the screens show for `CCOc1ccc2noc3c2c1C(=O)c1ccccc1-3`?
SENP6 inh: 79; SENP8 block-1: inactive; SENP8 block-2: 70; SENP7 block: inactive; SENP1 FRET inh: inactive; Platelet DG rel: inactive

How did CN(Cc1cn(C)nc1-c1ccc(Oc2ccccc2)cc1)CC1COCCO1 (stereo not drawn) do in these assays?
SENP6 inh: inactive; SENP8 block-1: inactive; SENP8 block-2: inactive; SENP7 block: inactive; SENP1 FRET inh: inactive; Platelet DG rel: inactive

What do the screens show for `CC1CCCN(C2=C(NS(=O)(=O)c3ccc(Cl)cc3)C(=O)c3ccccc3C2=O)C1` (stereo not drawn)?
SENP6 inh: inactive; SENP8 block-1: inactive; SENP8 block-2: 60; SENP7 block: inactive; SENP1 FRET inh: inactive; Platelet DG rel: inactive

What do the screens show for `O=C(O)COc1ccccc1/C=N/NC(=O)CSc1nnc(SCc2ccccc2)s1`?
SENP6 inh: 56; SENP8 block-1: inactive; SENP8 block-2: inactive; SENP7 block: inactive; SENP1 FRET inh: inactive; Platelet DG rel: inactive

Results for CCNC(=O)C1(C)CCCN(C(=O)c2csc3ccccc23)C1 (stereo not drawn) ?
SENP8 block-2: inactive; SENP1 FRET inh: inactive
